Measured values taken from ChEMBL document CHEMBL3046448, “Design and syntheses of novel phthalazin-1(2H)-one derivatives as acetohydroxyacid synthase inhibitors” (J Agric Food Chem, 2006).
One block for each compound: values may come before it.

Tests used:
Digitaria sanguinalis [1] = assay: Herbicidal activity against Digitaria sanguinalis (hairy crabgrass) assessed as growth inhibition at 150 g ai/ha applied as pre-emergence treatment 24 hr after weeds seeds sowing under green house conditions measured 15 days post compound treatment; format: functional; settings: read-out: GI
How it was run: (§1)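 Pre-emergence spray applied 24 h after sowing weeds in pots in a greenhouse. Clay soil: pH 6.5, 1.6% organic matter, 37.3% clay, CEC 12.1 cmol/kg. Formulation: 100 g/L emulsified concentrate (DMF solvent, TW-80 emulsifier) diluted with water to 150 g ai/ha. Untreated and DMF-treated controls. Growth inhibition judged visually at 15 days: ++ >80%, + 50-80%, − <50%.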

Setaria viridis [2] = assay: Herbicidal activity against Setaria viridis (green foxtail) assessed as growth inhibition at 150 g ai/ha applied as pre-emergence treatment 24 hr after weeds seeds sowing under green house conditions measured 15 days post compound treatment; format: functional; settings: read-out: GI; how it was run: as §1
Amaranthus retroflexus [3] = assay: Herbicidal activity against Amaranthus retroflexus assessed as growth inhibition at 150 g ai/ha applied as pre-emergence treatment 24 hr after weeds seeds sowing under green house conditions measured 15 days post compound treatment; format: functional; settings: read-out: GI; how it was run: as §1
Setaria viridis [4] = assay: Herbicidal activity against Setaria viridis (green foxtail) assessed as growth inhibition at 150 g ai/ha applied as post-emergence treatment under green house conditions measured 15 days post compound treatment; format: functional; settings: 360 h, read-out: GI
How it was run: (§2)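 Monocot weeds grown in pots in a greenhouse and sprayed post-emergence at the one-leaf stage. Clay soil: pH 6.5, 1.6% organic matter, 37.3% clay, CEC 12.1 cmol/kg. Formulation: 100 g/L emulsified concentrate (DMF, TW-80) diluted with water to 150 g ai/ha. Untreated and DMF controls included. Growth inhibition scored visually after 15 days: ++ >80%, + 50-80%, − <50%.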

Chenopodium album [5] = assay: Herbicidal activity against Chenopodium album assessed as growth inhibition at 150 g ai/ha applied as post-emergence treatment under green house conditions measured 15 days post compound treatment; format: functional; settings: 360 h, read-out: GI
How it was run: (§3)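 Post-emergence spray on pot-grown dicot weeds at the two-leaf stage in a greenhouse. Clay soil: pH 6.5, 1.6% organic matter, 37.3% clay, CEC 12.1 cmol/kg. Formulation: 100 g/L DMF/TW-80 emulsified concentrate, water-diluted to 150 g ai/ha. Untreated and DMF solvent controls. Visual inhibition rating at 15 days: ++ >80%, + 50-80%, − <50%.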

Amaranthus retroflexus [6] = assay: Herbicidal activity against Amaranthus retroflexus assessed as growth inhibition at 150 g ai/ha applied as post-emergence treatment under green house conditions measured 15 days post compound treatment; format: functional; settings: 360 h, read-out: GI; how it was run: as §3
Echinochloa crus-galli [7] = assay: Herbicidal activity against Echinochloa crus-galli (barnyard grass) assessed as growth inhibition at 150 g ai/ha applied as pre-emergence treatment 24 hr after weeds seeds sowing under green house conditions measured 15 days post compound treatment; format: functional; settings: read-out: GI; how it was run: as §1
Brassica juncea [8] = assay: Herbicidal activity against Brassica juncea assessed as growth inhibition at 150 g ai/ha applied as post-emergence treatment under green house conditions measured 15 days post compound treatment; format: functional; settings: 360 h, read-out: GI; how it was run: as §3
Chenopodium album [9] = assay: Herbicidal activity against Chenopodium album assessed as growth inhibition at 150 g ai/ha applied as pre-emergence treatment 24 hr after weeds seeds sowing under green house conditions measured 15 days post compound treatment; format: functional; settings: read-out: GI; how it was run: as §1
[10] = target: T1, Acetolactate synthase, chloroplastic (Arabidopsis thaliana, UniProt P17597); assay: Inhibition of wild type Arabidopsis thaliana acetohydroxyacid synthase
T1 sequence (P17597 whole entry): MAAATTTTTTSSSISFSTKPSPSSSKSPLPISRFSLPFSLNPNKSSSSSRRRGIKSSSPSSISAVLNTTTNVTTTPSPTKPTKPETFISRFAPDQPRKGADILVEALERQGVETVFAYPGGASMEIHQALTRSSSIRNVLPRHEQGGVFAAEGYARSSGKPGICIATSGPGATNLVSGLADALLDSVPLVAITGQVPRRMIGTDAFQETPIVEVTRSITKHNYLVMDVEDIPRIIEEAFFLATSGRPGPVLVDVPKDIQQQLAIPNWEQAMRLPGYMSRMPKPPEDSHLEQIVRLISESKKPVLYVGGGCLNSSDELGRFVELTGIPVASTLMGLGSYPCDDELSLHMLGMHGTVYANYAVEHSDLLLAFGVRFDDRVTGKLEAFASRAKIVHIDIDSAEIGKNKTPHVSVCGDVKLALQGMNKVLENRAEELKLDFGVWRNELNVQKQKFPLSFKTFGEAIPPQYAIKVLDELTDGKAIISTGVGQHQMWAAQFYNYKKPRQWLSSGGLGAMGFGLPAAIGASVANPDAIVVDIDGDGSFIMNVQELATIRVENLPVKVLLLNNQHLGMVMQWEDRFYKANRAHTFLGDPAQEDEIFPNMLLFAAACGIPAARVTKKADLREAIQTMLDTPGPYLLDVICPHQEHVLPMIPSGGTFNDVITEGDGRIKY

Digitaria sanguinalis [11] = assay: Herbicidal activity against Digitaria sanguinalis (hairy crabgrass) assessed as growth inhibition at 150 g ai/ha applied as post-emergence treatment under green house conditions measured 15 days post compound treatment; format: functional; settings: 360 h, read-out: GI; how it was run: as §2
Echinochloa crus-galli [12] = assay: Herbicidal activity against Echinochloa crus-galli (barnyard grass) assessed as growth inhibition at 150 g ai/ha applied as post-emergence treatment under green house conditions measured 15 days post compound treatment; format: functional; settings: 360 h, read-out: GI; how it was run: as §2
Brassica juncea [13] = assay: Herbicidal activity against Brassica juncea assessed as growth inhibition at 150 g ai/ha applied as pre-emergence treatment 24 hr after weeds seeds sowing under green house conditions measured 15 days post compound treatment; format: functional; settings: read-out: GI; how it was run: as §1

Ki [10]: 1680 µM
SMILES: CCn1nc(C)c2cccc(Oc3nc(OC)cc(OC)n3)c2c1=O
inhibition of growth at 150 g/ha (Digitaria sanguinalis [1]): < 50% | inhibition of growth at 150 g/ha (Setaria viridis [2]): < 50% | inhibition of growth at 150 g/ha (Amaranthus retroflexus [3]): < 50% | inhibition of growth at 150 g/ha (Setaria viridis [4]): > 80% | inhibition of growth at 150 g/ha (Chenopodium album [5]): 50% | inhibition of growth at 150 g/ha (Amaranthus retroflexus [6]): > 80% | inhibition of growth at 150 g/ha (Echinochloa crus-galli [7]): < 50% | inhibition of growth at 150 g/ha (Brassica juncea [8]): < 50% | inhibition of growth at 150 g/ha (Chenopodium album [9]): < 50% | inhibition of growth at 150 g/ha (Digitaria sanguinalis [11]): > 80% | inhibition of growth at 150 g/ha (Echinochloa crus-galli [12]): > 80% | inhibition of growth at 150 g/ha (Brassica juncea [13]): < 50%

Ki [10]: 822 µM
SMILES: COc1cc(OC)nc(Oc2cccc3c(C)nn(Cc4ccccc4)c(=O)c23)n1
inhibition of growth at 150 g/ha (Digitaria sanguinalis [1]): < 50% | inhibition of growth at 150 g/ha (Setaria viridis [2]): < 50% | inhibition of growth at 150 g/ha (Amaranthus retroflexus [3]): < 50% | inhibition of growth at 150 g/ha (Setaria viridis [4]): < 50% | inhibition of growth at 150 g/ha (Chenopodium album [5]): < 50% | inhibition of growth at 150 g/ha (Amaranthus retroflexus [6]): < 50% | inhibition of growth at 150 g/ha (Echinochloa crus-galli [7]): < 50% | inhibition of growth at 150 g/ha (Brassica juncea [8]): < 50% | inhibition of growth at 150 g/ha (Chenopodium album [9]): < 50% | inhibition of growth at 150 g/ha (Digitaria sanguinalis [11]): < 50% | inhibition of growth at 150 g/ha (Echinochloa crus-galli [12]): < 50% | inhibition of growth at 150 g/ha (Brassica juncea [13]): < 50%

Ki [10]: 420 µM
SMILES: COc1cc(OC)nc(Oc2cccc3c(C)nn(Cc4ccc(Br)cc4F)c(=O)c23)n1
inhibition of growth at 150 g/ha (Digitaria sanguinalis [1]): < 50% | inhibition of growth at 150 g/ha (Setaria viridis [2]): < 50% | inhibition of growth at 150 g/ha (Amaranthus retroflexus [3]): < 50% | inhibition of growth at 150 g/ha (Setaria viridis [4]): < 50% | inhibition of growth at 150 g/ha (Chenopodium album [5]): < 50% | inhibition of growth at 150 g/ha (Amaranthus retroflexus [6]): < 50% | inhibition of growth at 150 g/ha (Echinochloa crus-galli [7]): < 50% | inhibition of growth at 150 g/ha (Brassica juncea [8]): < 50% | inhibition of growth at 150 g/ha (Chenopodium album [9]): < 50% | inhibition of growth at 150 g/ha (Digitaria sanguinalis [11]): < 50% | inhibition of growth at 150 g/ha (Echinochloa crus-galli [12]): < 50% | inhibition of growth at 150 g/ha (Brassica juncea [13]): < 50%

Ki [10]: 634 µM
SMILES: COc1cc(OC)nc(Oc2cccc3c(C)nn(Cc4c(F)cccc4F)c(=O)c23)n1
inhibition of growth at 150 g/ha (Digitaria sanguinalis [1]): < 50% | inhibition of growth at 150 g/ha (Setaria viridis [2]): < 50% | inhibition of growth at 150 g/ha (Amaranthus retroflexus [3]): < 50% | inhibition of growth at 150 g/ha (Setaria viridis [4]): < 50% | inhibition of growth at 150 g/ha (Chenopodium album [5]): < 50% | inhibition of growth at 150 g/ha (Amaranthus retroflexus [6]): < 50% | inhibition of growth at 150 g/ha (Echinochloa crus-galli [7]): < 50% | inhibition of growth at 150 g/ha (Brassica juncea [8]): < 50% | inhibition of growth at 150 g/ha (Chenopodium album [9]): < 50% | inhibition of growth at 150 g/ha (Digitaria sanguinalis [11]): < 50% | inhibition of growth at 150 g/ha (Echinochloa crus-galli [12]): < 50% | inhibition of growth at 150 g/ha (Brassica juncea [13]): < 50%

Ki [10]: 1040 µM
SMILES: COc1cc(OC)nc(Oc2cccc3c(C)nn(Cc4ccc(F)cc4F)c(=O)c23)n1
inhibition of growth at 150 g/ha (Digitaria sanguinalis [1]): < 50% | inhibition of growth at 150 g/ha (Setaria viridis [2]): < 50% | inhibition of growth at 150 g/ha (Amaranthus retroflexus [3]): < 50% | inhibition of growth at 150 g/ha (Setaria viridis [4]): 50% | inhibition of growth at 150 g/ha (Chenopodium album [5]): < 50% | inhibition of growth at 150 g/ha (Amaranthus retroflexus [6]): > 80% | inhibition of growth at 150 g/ha (Echinochloa crus-galli [7]): < 50% | inhibition of growth at 150 g/ha (Brassica juncea [8]): 50% | inhibition of growth at 150 g/ha (Chenopodium album [9]): < 50% | inhibition of growth at 150 g/ha (Digitaria sanguinalis [11]): < 50% | inhibition of growth at 150 g/ha (Echinochloa crus-galli [12]): 50% | inhibition of growth at 150 g/ha (Brassica juncea [13]): < 50%
